Compound activity deposited in PubChem BioAssay by several laboratories.
WT yeast gro inh = growth inhibition of WT yeast, mitochondrial fusion screen; mitochondrial fusion phenotypic screen, WT strain; inhibition, % at 10 µM; 190,000 tested, 2.1% active; in the data active means inhibition above about 58%; tested in S. cerevisiae
CHOP inhibitor = blocks CHOP induction under ER stress. CHO-K1 CHOP-promoter luciferase, tunicamycin-induced, 15-18 h. inhibition, % at 10 µM. 220,000 tested, 3.8% active;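 active means compounds that reduced the stress-induced luciferase reporter signal by more than about 70% of percent inhibition, limit read from the data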
EBV gp42 block = EBV gp42 inhibition | inhibition, % (tested at 21.74 µM) | Q1HVG2 | 220,000 tested, 0.42% active | Fluorescence polarization binding assay, mP read-out; in the data active means inhibition above about 50%
Target sequence (Q1HVG2 whole entry, looked up): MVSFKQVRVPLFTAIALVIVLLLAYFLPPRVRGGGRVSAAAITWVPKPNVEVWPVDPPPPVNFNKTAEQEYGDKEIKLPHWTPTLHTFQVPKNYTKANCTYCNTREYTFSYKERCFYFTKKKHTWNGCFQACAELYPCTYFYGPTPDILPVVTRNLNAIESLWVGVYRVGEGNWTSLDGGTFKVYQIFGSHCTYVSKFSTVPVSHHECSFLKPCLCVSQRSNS
MPTP inh = permeability transition pore inhibition; isolated mouse mitochondria, Ca2+ swelling absorbance, 30 min; inhibition, % at 10 µM; 360,000 tested, 1.4% active; AID 602449;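 active means inhibition of 50% or more, scaled per plate between neutral and stimulator controls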
NR3A LBD binder = NR3A (human) ligand-binding domain modulation | NR3A LBD differential scanning fluorimetry, Tm shift; 0% = protein alone, 100% = glycine-bound protein | Tm shift relative to glycine control, % at 25 µM | 340,000 tested, 2.5% active | AID 1259313;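 active means melting temperature shift of at least 10% of the positive control shift, at one fixed dose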
TbMetRS inhib = blocks T. brucei methionyl-tRNA synthetase activity. purified T. brucei MetRS, ATP depletion, Kinase-Glo luminescence. inhibition, % at 11.9 µM. 360,000 tested, 0.4% active;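 active means inhibition above a per-plate cutoff of the control wells' mean inhibition plus 3 SD, cut at about 5.5% in these data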
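Assay system: T. brucei methionyl-tRNA synthetase, purified | Medium: HEPES buffer with MgCl2, KCl, DTT, spermine, BSA, pyrophosphatase | Compound: 11.9 µM single point | Incubation: 15 min enzyme-compound preincubation, 2 h reaction, 10 min detection, 25 °C | Measured by: Kinase-Glo luciferase luminescence reporting remaining unconsumed ATP | Measure: % inhibition normalized to control-well medians | Replication: Singlicate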
Rh123 counter = mitochondrial membrane potential, counter-screen | shares compounds with MPTP inh | isolated mitochondria, Rhodamine 123 fluorescence | inhibition, % at 10 µM | 5,000 tested, 78% active | AID 624504; in the data active means inhibition above about 22%
MPTP abs DR = MPTP inhibition, dose response swelling confirmation | shares compounds with MPTP inh | isolated mitochondria swelling, absorbance | IC50, µM | 780 tested, 58% active | AID 651561; in the data active means IC50 below about 20 µM
MPTP counter DR = counter-screen for mitochondrial permeability transition pore inhibitors, dose response | isolated mitochondria counterscreen, fluorescence read-out | AID 651564 | shares compounds with MPTP inh | 780 tested, 49% active | IC50, µM; in the data active means IC50 below about 80 µM
Numbers stand for hits; - = inactive; . = no result shown. Rows were chosen to be rich in hits. Some 6.4% of all compounds tested hit in one or more screens of this group.

SMILES	WT yeast gro inh	CHOP inhibitor	EBV gp42 block	MPTP inh	NR3A LBD binder	TbMetRS inhib	Rh123 counter	others
CCCN(CCC)S(=O)(=O)c1ccc(C(=O)Nc2nc(-c3ccccc3)c(C(=O)OCC)s2)cc1	-	-	-	80	20	-	-	MPTP abs DR=14;MPTP counter DR=12
Cc1c(NC(=O)NC(=O)c2ccc(F)cc2)c(=O)n(-c2ccccc2)n1C	-	-	-	-	-	-	.
O=C(O)c1ccc(NCc2cccc(Br)c2)cc1	-	-	-	-	-	-	.
O=C1NCC(Nc2ccccc2Cl)C(=O)N1 (stereo not drawn)	.	.	.	-	-	-	.
CCn1ccc2cc(OC)ccc2c1=S	-	-	-	-	-	-	.
Cc1ccc(Nc2nc(C(=O)N3CCC(C(=O)NC(C)C)CC3)cs2)cc1	.	-	-	-	-	-	.
CN(C)S(=O)(=O)c1cc(NC(=O)[C@H](Cc2ccccc2)N2C(=O)c3ccccc3C2=O)ccc1Cl	-	-	-	-	-	-	.
COc1ccc(OC)c(C(=O)COC(=O)c2cc(C)oc2C)c1	-	-	-	60	-	-	-	MPTP abs DR=10;MPTP counter DR=-
CS(=O)(=O)Nc1ccccc1C(=O)Nc1cc(Cl)cc(Cl)c1	-	-	-	97.3	-	-	83.0
Cc1cc(S(=O)(=O)NC[C@H]2O[C@@H](n3cnc4c(N)ncnc43)[C@H](O)[C@@H]2O)c(C)s1	.	.	.	-	-	-	.
O=C(NC1CCCCC1)C(c1ccc(F)cc1)N(CCc1ccccc1)C(=O)CN1C(=O)c2ccccc2S1(=O)=O (stereo not drawn)	-	-	-	-	-	-	.
O=C(c1ccc(-c2ccccc2)cc1)C1CCCN(C(=O)c2ccncc2)C1 (stereo not drawn)	-	-	-	-	-	-	.
Cc1nc(N2CCC(C)CC2)c2c(C)c(C(=O)Nc3cccc(C(F)(F)F)c3)sc2n1	-	-	-	84	12	-	-	MPTP abs DR=-;MPTP counter DR=7.7
CSc1nc(N)nc(SCC(=O)Nc2cccc(F)c2)c1C#N	-	-	-	93	26	-	87
Cc1c(Br)c(C(F)(F)F)nn1CC(=O)NCCN1CCOCC1	-	-	-	-	-	-	.
CC(=O)Nc1ccc(S(=O)(=O)N(C)CC(=O)OCC(=O)c2ccc[nH]2)cc1	.	.	.	-	-	-	.
CCOc1ccc2[nH]c(=O)c(=O)[nH]c2c1	-	-	-	-	-	-	.
CC(=O)Nc1ccc(S(=O)(=O)NCCC(=O)OCC(=O)c2ccc(Br)cc2)cc1	.	.	.	59.3	-	-	86.7
Cc1nn(-c2ccc(NC(=O)c3ccncc3)cc2)c(C)c1Cl	.	.	.	80	-	-	79
CCc1nn2cc(C(=O)c3cc(Cl)ccc3O)cnc2c1-c1ccc(F)cc1	81	-	-	100	27	-	93
O=C(NCc1ccccc1)c1cc(=O)c2ccccc2o1	-	-	-	-	-	-	.
CS(=O)(=O)c1ccc(Cl)c(NC(=O)C2CC(=O)N(Cc3ccccc3)C2)c1 (stereo not drawn)	-	-	-	-	-	-	.
Cc1ccc(C(c2nnnn2CCc2ccccc2)N2CCSCC2)cc1 (stereo not drawn)	-	-	-	-	-	-	.
CCN1CCN(c2ncc(C(=O)Nc3cc(Cl)ccc3OC)c3ccccc23)CC1	-	-	-	78	-	-	-	MPTP abs DR=-;MPTP counter DR=-
COc1cccc(NC(=O)CN(C)C(=O)c2ccc(NC(=O)CC3SC(N4CCCCC4)=NC3=O)cc2)c1 (stereo not drawn)	.	.	.	-	-	-	.
SMILES	WT yeast gro inh	CHOP inhibitor	EBV gp42 block	MPTP inh	NR3A LBD binder	TbMetRS inhib	Rh123 counter	others
COc1ccc(CNc2nc(-c3ccccc3)nc3ccccc23)cc1OC	.	.	.	-	-	-	.
N#CC(C#N)=NNc1ccc(S(=O)(=O)N2CCCCC2)cc1	-	-	-	89	12	-	91
CC(C)(C)n1ncc2c(=O)n(Cc3cccc(Cn4cnc5c(cnn5C(C)(C)C)c4=O)c3F)cnc21	.	.	.	95	-	-	87
CCS(=O)(=O)c1ccc2c(c1)N(S(C)(=O)=O)CC(C(=O)NCc1ccccc1OC)O2 (stereo not drawn)	-	-	-	-	-	-	.
CCOC(=S)SCC(=O)Nc1nc(-c2ccc(Br)cc2)cs1	74	82	-	80	-	-	75
Cc1nn(C)c(C)c1NC(=O)Nc1ccc(Cl)c(Cl)c1	-	-	-	102	-	-	88
CCC1CCCCN1C(=O)c1cc(COc2ccc(-n3cncn3)cc2)on1 (stereo not drawn)	.	.	.	-	-	-	.
Cc1noc(C)c1S(=O)(=O)N1CCC(C(=O)N2CCN(Cc3ccc4c(c3)OCO4)CC2)CC1	-	-	-	-	-	-	.
O=C(c1ccc2c3n(nc2c1)-c1ccccc1CO3)N1CCOCC1	.	-	-	-	-	-	.
COc1c(C(=O)NCCSC(C)(C)C)ccc2ccccc12	-	-	-	-	-	-	.
Cc1ccccc1-n1nc(C(=O)c2cccs2)cc(-c2nc3ccccc3[nH]2)c1=N	-	-	-	91	-	-	98
COCCCn1cnnc1SC(C)C(=O)Nc1ccc(S(=O)(=O)N2CCOCC2)cc1 (stereo not drawn)	.	.	.	-	-	-	.
Cc1cc(O)c2c(c1O)C(=O)[C@]13C(=C2O)C(=O)[C@@H]2[C@@H](O)[C@H]1[C@@H]1[C@H](O)[C@H]3C(=O)C3=C(O)c4c(O)cc(C)c(O)c4C(=O)[C@]312	.	.	.	104	-	-	-
N/C(=N\OC(=O)COc1ccccc1)c1cccnc1	.	.	.	-	-	-	.
C=CCNc1oc(-c2ccco2)nc1S(=O)(=O)c1ccccc1	.	.	.	-	-	-	.
CCCN1CCN(C(=S)Nc2ccc([N+](=O)[O-])cc2)CC1	-	-	-	60	-	-	66
CSc1nc(Cl)c(Cc2ccc(OC(C)C)cc2)c(N(C)C)n1	63.5	-	-	59.5	-	-	-	MPTP abs DR=-;MPTP counter DR=35.2
O=C(CN1CCCc2ccccc21)N/N=C/c1c(O)ccc2ccccc12	-	-	-	95	-	-	89
Cc1ccc([N+](=O)[O-])cc1NC(=O)C(Sc1ccccc1)c1ccccc1 (stereo not drawn)	-	-	-	94.3	-	-	78.8
Cc1onc(-c2ccccc2)c1CNC(=O)Nc1ccc(C(F)(F)F)cc1	.	-	-	78	11	-	83
N/C(=N\OC(=O)Nc1cccc(C(F)(F)F)c1)c1ccno1	.	-	-	72	-	-	94
COC(=O)c1cccc(NC(=O)c2ccco2)c1	-	-	-	-	-	-	.
CCCN(C(=O)COC(=O)c1[nH]c(C)c(C(=O)OC)c1C)c1c(N)n(Cc2ccccc2)c(=O)[nH]c1=O	.	.	.	60	-	-	-	MPTP abs DR=-;MPTP counter DR=-
O=C(NNC(=O)c1cccnc1)Nc1ccc([N+](=O)[O-])cc1	-	-	-	102	-	-	102
CC(C)(C)c1ccc(C(=O)c2c[nH]c(C(=O)NCC3CCCO3)c2)cc1 (stereo not drawn)	-	-	-	70	-	-	-	MPTP abs DR=-;MPTP counter DR=27
Cc1ccc(C(=O)COC(=O)c2ccc3c(c2)C(=O)N(c2cccc4ncccc24)C3=O)cc1	-	-	-	-	-	-	.
O=C(Nc1ccc(Cl)c(Cl)c1)OCc1cccnc1	79	-	-	90	-	-	95
